# Source: ChEMBL document CHEMBL1156920, “Structural analogues of schweinfurthin F: probing the steric, electronic, and hydrophobic properties of the D-ring substructure” (Bioorg Med Chem, 2010)
# Experiments:
# HCC 2998 = experiment: Growth inhibition of human HCC2998 cells; assay type: functional
# SF-539 = experiment: Growth inhibition of human SF539 cells; assay type: functional
# MOLT-4 = experiment: Growth inhibition of human MOLT4 cells; assay type: functional
# NCI-H226 = experiment: Growth inhibition of human NCI-H226 cells; assay type: functional
# SF-268 = experiment: Growth inhibition of human SF268 cells; assay type: functional
# HL-60(TB) = experiment: Growth inhibition of human HL-60(TB) cells; assay type: functional
# BT-549 = experiment: Growth inhibition of human BT549 cells; assay type: functional
# A498 = experiment: Growth inhibition of human A498 cells; assay type: functional
# MCF7 = experiment: Growth inhibition of human MCF7 cells; assay type: functional
# NCI/ADR-RES = experiment: Growth inhibition of human NCI/ADR-RES cells; assay type: functional
# U-251 = experiment: Growth inhibition of human U251 cells; assay type: functional
# 786-0 = experiment: Growth inhibition of human 786-0 cells; assay type: functional
# SK-OV-3 = experiment: Growth inhibition of human SKOV3 cells; assay type: functional
# SF-295 [1] = experiment: Growth inhibition of human SF295 cells; assay type: functional
# NCI-H522 = experiment: Growth inhibition of human NCI-H522 cells; assay type: functional
# ACHN = experiment: Growth inhibition of human ACHN cells; assay type: functional
# OVCAR-5 = experiment: Growth inhibition of human OVCAR5 cells; assay type: functional
# PC-3 = experiment: Growth inhibition of human PC3 cells; assay type: functional
# SN12C = experiment: Growth inhibition of human SN12C cells; assay type: functional
# NCI-H460 = experiment: Growth inhibition of human NCI-H460 cells; assay type: functional
# IGROV-1 = experiment: Growth inhibition of human IGROV1 cells; assay type: functional
# KM12 = experiment: Growth inhibition of human KM12 cells; assay type: functional
# CAKI-1 = experiment: Growth inhibition of human Caki1 cells; assay type: functional
# NCI-H322M = experiment: Growth inhibition of human NCI-H322M cells; assay type: functional
# UACC-257 = experiment: Growth inhibition of human UACC257 cells; assay type: functional
# MDA-MB-435 = experiment: Growth inhibition of human MDA-MB-435 cells; assay type: functional
# SK-MEL-5 = experiment: Growth inhibition of human SK-MEL-5 cells; assay type: functional
# HOP-62 = experiment: Growth inhibition of human HOP62 cells; assay type: functional
# [2] = Growth inhibition of human […] cells; assay type: functional
# A549 [3] = experiment: Cytotoxicity against human A549 cells after 44 hrs by MTT assay; assay type: functional, cell-based; conditions: A549, 44 h
# How it was run: (§1)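 SF-295 cells cultured in RPMI 1640 and A549 cells in F-12, each with 10% FBS, penicillin–streptomycin, amphotericin B and L-glutamine, at 37 °C in 5% CO2. Cells were grown to 60% confluency, then treated for 44 h. Medium was replaced with medium containing 0.06 mg/mL MTT (phenol red-free RPMI for SF-295) for 4 h. Acid/Triton/isopropanol stop solution was added, plates incubated overnight at 37 °C, OD read at 540 and 650 nm, and EC50 calculated.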
# SK-MEL-2 = experiment: Growth inhibition of human SK-MEL-2 cells; assay type: functional
# SF-295 [4] = experiment: Cytotoxicity against human SF295 cells after 44 hrs by MTT assay; assay type: functional, cell-based; conditions: SF-295, 44 h; how it was run: as §1
# [5] = Cytotoxicity against human NCI60 cells; assay type: functional
# LOX IMVI = experiment: Growth inhibition of human LOXIMVI cells; assay type: functional
# SNB-75 = experiment: Growth inhibition of human SNB75 cells; assay type: functional
# HCT-116 = experiment: Growth inhibition of human HCT116 cells; assay type: functional
# HCT-15 = experiment: Growth inhibition of human HCT15 cells; assay type: functional
# A549 [6] = experiment: Growth inhibition of human A549 cells; assay type: functional
# HT-29 = experiment: Growth inhibition of human HT-29 cells; assay type: functional
# OVCAR-3 = experiment: Growth inhibition of human OVCAR-3 cells; assay type: functional
# SR = experiment: Growth inhibition of human SR cells; assay type: functional
# EKVX = experiment: Growth inhibition of human EKVX cells; assay type: functional
# [7] = read-out: pLC50 (the source's name) (converted)
smiles,measurement,setting,value
COc1cc(/C=C/c2cc(O)c(CCC(C)C)c(O)c2)cc2c1O[C@]1(C)CC[C@@H](O)C(C)(C)[C@H]1C2,GI50,HCC 2998,0.794 µM
same,LC50,HCC 2998,38 µM
same,TGI,HCC 2998; read-out: pTGI (converted),10.5 µM
same,GI50,SF-539,0.0288 µM
same,LC50,SF-539,2.69 µM
same,TGI,SF-539; read-out: pTGI (converted),0.295 µM
same,GI50,MOLT-4,0.0457 µM
same,LC50,MOLT-4,> 100 µM
same,TGI,MOLT-4; read-out: pTGI (converted),18.6 µM
same,GI50,NCI-H226,0.692 µM
same,LC50,NCI-H226,> 100 µM
same,TGI,NCI-H226; read-out: pTGI (converted),3.55 µM
same,GI50,SF-268,0.214 µM
same,LC50,SF-268,39.8 µM
same,TGI,SF-268; read-out: pTGI (converted),11.5 µM
same,GI50,HL-60(TB),0.251 µM
same,CC50,HL-60(TB); [7],> 100 µM
same,TGI,HL-60(TB); read-out: pTGI (converted),38.9 µM
same,GI50,BT-549,0.363 µM
same,CC50,BT-549; [7],> 100 µM
same,TGI,BT-549; read-out: pTGI (converted),28.8 µM
same,GI50,A498,0.158 µM
same,LC50,A498,36.3 µM
same,TGI,A498; read-out: pTGI (converted),6.31 µM
same,GI50,MCF7,0.0427 µM
same,CC50,MCF7; [7],> 100 µM
same,TGI,MCF7; read-out: pTGI (converted),2.4 µM
same,GI50,NCI/ADR-RES,2.34 µM
same,CC50,NCI/ADR-RES; [7],> 100 µM
same,TGI,NCI/ADR-RES; read-out: pTGI (converted),47.9 µM
same,GI50,U-251,0.0631 µM
same,LC50,U-251,37.2 µM
same,TGI,U-251; read-out: pTGI (converted),12.9 µM
same,GI50,786-0,0.0102 µM
same,LC50,786-0,2.88 µM
same,TGI,786-0; read-out: pTGI (converted),0.0537 µM
same,GI50,SK-OV-3,11.5 µM
same,LC50,SK-OV-3,> 100 µM
same,TGI,SK-OV-3; read-out: pTGI (converted),97.7 µM
same,GI50,SF-295 [1],0.0331 µM
same,LC50,SF-295 [1],66.1 µM
same,TGI,SF-295 [1]; read-out: pTGI (converted),1.35 µM
same,GI50,NCI-H522,1.32 µM
same,LC50 (50% lethal concentration),NCI-H522,> 100 µM
same,TGI,NCI-H522; read-out: pTGI (converted),24 µM
same,GI50,ACHN,0.309 µM
same,CC50,ACHN; [7],43.7 µM
same,TGI,ACHN; read-out: pTGI (converted),15.8 µM
same,GI50,OVCAR-5,10.7 µM
same,"LC50 (lethal concentration, 50% cell kill)",OVCAR-5,69.2 µM
same,TGI,OVCAR-5; read-out: pTGI (converted),26.9 µM
same,GI50,PC-3,0.178 µM
same,CC50,PC-3; [7],> 100 µM
same,TGI,PC-3; read-out: pTGI (converted),32.4 µM
same,GI50,SN12C,0.741 µM
same,LC50,SN12C,> 100 µM
same,TGI,SN12C; read-out: pTGI (converted),36.3 µM
same,GI50,NCI-H460,0.0661 µM
same,LC50,NCI-H460,51.3 µM
same,TGI,NCI-H460; read-out: pTGI (converted),1.78 µM
same,GI50,IGROV-1,0.513 µM
same,LC50,IGROV-1,> 100 µM
same,TGI,IGROV-1; read-out: pTGI (converted),46.8 µM
same,GI50,KM12,0.275 µM
same,LC50,KM12,28.8 µM
same,TGI,KM12; read-out: pTGI (converted),5.25 µM
same,GI50,CAKI-1,0.0708 µM
same,LC50,CAKI-1,> 100 µM
same,TGI,CAKI-1; read-out: pTGI (converted),17.8 µM
same,GI50,NCI-H322M,0.933 µM
same,TGI,NCI-H322M; read-out: pTGI (converted),28.8 µM
same,GI50,UACC-257,3.39 µM
same,LC50,UACC-257,64.6 µM
same,TGI,UACC-257; read-out: pTGI (converted),21.9 µM
same,GI50,MDA-MB-435,0.501 µM
same,LC50,MDA-MB-435,> 100 µM
same,TGI,MDA-MB-435; read-out: pTGI (converted),24 µM
same,GI50,SK-MEL-5,0.0832 µM
same,LC50,SK-MEL-5,4.47 µM
same,TGI,SK-MEL-5; read-out: pTGI (converted),1.51 µM
same,GI50,HOP-62,0.0513 µM
same,LC50,HOP-62,13.8 µM
same,TGI,HOP-62; read-out: pTGI (converted),0.603 µM
same,GI50,[2],0.0174 µM
same,LC50,[2],> 100 µM
same,EC50,A549 [3],4.2 µM
same,GI50,SK-MEL-2,4.47 µM
same,TGI,SK-MEL-2; read-out: pTGI (converted),33.1 µM
same,EC50,SF-295 [4],0.4 µM
same,GI50,[5],0.29 µM
same,GI50,LOX IMVI,0.0708 µM
same,LC50,LOX IMVI,5.89 µM
same,TGI,LOX IMVI; read-out: pTGI (converted),1.78 µM
same,GI50,SNB-75,0.0603 µM
same,LC50,SNB-75,39.8 µM
same,TGI,SNB-75; read-out: pTGI (converted),11.2 µM
same,GI50,HCT-116,0.0468 µM
same,CC50,HCT-116; [7],47.9 µM
same,TGI,HCT-116; read-out: pTGI (converted),8.13 µM
same,GI50,HCT-15,0.182 µM
same,LC50,HCT-15,26.3 µM
same,TGI,HCT-15; read-out: pTGI (converted),2.88 µM
same,GI50,A549 [6],0.166 µM
same,LC50 (50% lethal concentration),A549 [6],> 100 µM
same,TGI,A549 [6]; read-out: pTGI (converted),17.4 µM
same,GI50,HT-29,0.813 µM
same,LC50 (50% lethal concentration),HT-29,97.7 µM
same,TGI,HT-29; read-out: pTGI (converted),4.47 µM
same,GI50,OVCAR-3,0.417 µM
same,LC50 (50% lethal concentration),OVCAR-3,56.2 µM
same,TGI,OVCAR-3; read-out: pTGI (converted),14.1 µM
same,GI50,SR,0.0891 µM
same,LC50,SR,> 100 µM
same,TGI,SR; read-out: pTGI (converted),10.5 µM
same,GI50,EKVX,0.447 µM
same,LC50,EKVX,> 100 µM
same,TGI,EKVX; read-out: pTGI (converted),17.4 µM
